From ChEMBL document CHEMBL5331142, “Novel 1,4-Dihydropyridines as Specific Binders and Activators of SIRT3 Impair Cell Viability and Clonogenicity and Downregulate Hypoxia-Induced Targets in Cancer Cells” (J Med Chem, 2023)
Active and inactive are the calls of the source. The calls are words filed in the database; no cut-off is given here.

Columns and labels:
[1] = biological target: T1, NAD-dependent protein deacetylase sirtuin-3, mitochondrial (Homo sapiens) (UniProt Q9NTG7); assay: Activation of N-terminal his-tagged human SIRT3 (114 to 380 residues) deacylation activity expressed in Escherichia coli at 100 uM using ACS2-acK642 as substrate in presence of NAD+ by NADH oxidation-coupled enzymatic assay; details: filed as activator
T1 sequence (whole entry): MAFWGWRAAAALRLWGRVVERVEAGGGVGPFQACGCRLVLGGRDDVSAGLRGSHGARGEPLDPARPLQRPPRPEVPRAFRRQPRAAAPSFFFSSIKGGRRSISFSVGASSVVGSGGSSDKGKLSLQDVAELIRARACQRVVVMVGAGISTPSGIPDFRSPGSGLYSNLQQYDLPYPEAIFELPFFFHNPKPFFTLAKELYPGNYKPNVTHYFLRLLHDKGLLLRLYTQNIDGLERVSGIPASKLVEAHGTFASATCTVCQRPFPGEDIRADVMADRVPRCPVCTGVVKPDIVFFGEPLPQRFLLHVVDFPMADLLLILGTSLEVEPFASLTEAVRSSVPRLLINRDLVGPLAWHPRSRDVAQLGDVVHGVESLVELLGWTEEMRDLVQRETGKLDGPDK
Summary of the method: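 Coupled PncA/GDH deacylation assay following NADPH oxidation to NADP+. 1.5 μM SIRT3 (E. coli-expressed, tag removed) with 50 μM ACS2-acK642 peptide and 100 μM NAD+, compound at 100 μM, 5% final DMSO.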

[2] = biological target: NAD-dependent protein deacylase sirtuin-5, mitochondrial (Homo sapiens) (UniProt Q9NXA8); assay: Activation of N-terminal his-tagged human SIRT5 (34 to 302 residues) expressed in Escherichia coli at 10 uM using p53-acK381 as substrate in presence of NAD+ by NADH oxidation-coupled enzymatic assay
MDA-MB-231 [3] = assay: Inhibition of clonogenicity in human MDA-MB-231 cells incubated for 48 hrs under hypoxia condition by crystal violet staining based assay; format: functional, cell-based; details: MDA-MB-231, 48 h
Summary of the method: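 Dose range 1–50 μM for 48 h under CoCl2 (200 μM) hypoxia. 500 surviving cells replated and grown about 7 days (CAL-62) or 10 days (MDA-MB-231). Crystal violet colony counts used to derive IC50/EC50. Three independent experiments.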

CAL-62 [4] = assay: Anticancer activity against human CAL-62 cells assessed as reduction in cell viability at 50 uM incubated for 24 to 48 hrs under normoxia condition by trypan blue exclusion assay; format: functional, cell-based; details: time 24-48 hrs, TDE = time-dependent effect
Summary of the method: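 CAL-62 cells in RPMI 1640 with 10% FBS, treated with 50 μM compound (DMSO) for 24 and 48 h. Hypoxia induced with 200 μM CoCl2, kept in the medium during treatment. Viable cells counted by 0.4% trypan blue staining on a hemocytometer.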

CAL-62 [5] = assay: Downregulation of HIF1alpha expression in human CAL-62 cells at 50 uM incubated for 48 hrs under hypoxia condition by Western blot analysis; format: functional, cell-based
Summary of the method: (§1)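 CAL-62 or MDA-MB-231 cells made hypoxic with 200 μM CoCl2 for 24 h, then treated with 50 μM compound for 48 h with CoCl2 retained. Lysates (15 or 50 μg protein) immunoblotted for HIF-1α, EPAS-1 or CA-IX with ACTB, ECL detection. 3-TYP (1 μM) as control.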

MDA-MB-231 [6] = assay: Downregulation of EPAS-1 expression in human MDA-MB-231 cells at 50 uM incubated for 48 hrs under hypoxia condition by Western blot analysis; format: functional, cell-based; summary of the method: as §1
MDA-MB-231 [7] = assay: Downregulation of MMP9 gene expression in human MDA-MB-231 cells at 50 uM incubated for 48 hrs under hypoxia condition by qRT-PCR analysis; format: functional, cell-based
Summary of the method: (§2)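 MDA-MB-231 cells pretreated with 200 μM CoCl2 to induce hypoxia, then exposed to 50 μM compound for 48 h with CoCl2 maintained. qRT-PCR by the 2(−ΔCt) method vs DMSO control, mean ± SEM. Four independent experiments.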

MDA-MB-231 [8] = assay: Downregulation of SLUG gene expression in human MDA-MB-231 cells at 50 uM incubated for 48 hrs under hypoxia condition by qRT-PCR analysis; format: functional, cell-based; summary of the method: as §2
MDA-MB-231 [9] = assay: Downregulation of COLLAGEN gene expression in human MDA-MB-231 cells at 50 uM incubated for 48 hrs under hypoxia condition by qRT-PCR analysis; format: functional, cell-based; summary of the method: as §2
MDA-MB-231 [10] = assay: Downregulation of HIF1alpha expression in human MDA-MB-231 cells at 50 uM incubated for 48 hrs under hypoxia condition by Western blot analysis; format: functional, cell-based; summary of the method: as §1
CAL-62 [11] = assay: Inhibition of clonogenicity in human CAL-62 cells at 50 uM incubated for 24 to 48 hrs under normoxia condition by crystal violet staining based assay; format: functional; details: time 24-48 hrs
Summary of the method: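 CAL-62 cells at 80–90% confluence treated with 50 μM compound for 24 or 48 h, in normoxia or with 200 μM CoCl2 (hypoxia). 500 cells replated per 100 mm dish and grown about 7 days. Colonies fixed in 4% formaldehyde, stained with 0.5% crystal violet, and counted.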

MDA-MB-231 [12] = assay: Downregulation of SLUG gene expression in human MDA-MB-231 cells at 50 uM incubated for 48 hrs by qRT-PCR analysis; format: functional, cell-based
Summary of the method: (§3)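 MDA-MB-231 cells treated with 50 μM compound for 48 h under normoxia, DMSO vehicle control. qRT-PCR quantified by the 2(−ΔCt) method as fold of control, mean ± SEM. Three independent experiments.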

MDA-MB-231 [13] = assay: Downregulation of MMP2 gene expression in human MDA-MB-231 cells at 50 uM incubated for 48 hrs by qRT-PCR analysis; format: functional, cell-based; summary of the method: as §3
[14] = biological target: T1, NAD-dependent protein deacetylase sirtuin-3, mitochondrial (Homo sapiens); assay: Activation of human SIRT3 overexpressing in human MDA-MB-231 cells assessed as increase in acK68-MnSOD deacetylation level at 50 uM incubated for 4 hrs by Western blot analysis assay; format: cell-based; details: filed as activator
Summary of the method: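 CAL-62 or MDA-MB-231 cells treated 4 h at 50 μM. Lysed in Tris/NaCl/EDTA/Triton buffer with protease and phosphatase inhibitors. 15 or 50 μg protein resolved by SDS-PAGE, immunoblotted for acK68- or acK122-MnSOD and total MnSOD, ECL detection. Densitometric acetyl/total ratio. SIRT3 inhibitor 3-TYP (1 μM) used as control.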

[15] = biological target: T1, NAD-dependent protein deacetylase sirtuin-3, mitochondrial (Homo sapiens); assay: Activation of human SIRT3 overexpressing in human MDA-MB-231 cells assessed as increase in GDH activity at 50 uM incubated for 4 hrs by absorbance assay; format: cell-based; details: filed as activator
Summary of the method: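 MDA-MB-231 cells exposed 4 h to 50 μM compound. 10^6 cells lysed in GDH assay buffer for 10 min on ice. Supernatant mixed with developer and glutamate, incubated 3 min at 37 °C, absorbance read at 450 nm with buffer blank subtracted. SIRT3-overexpressing MDA-MB-231 cells served as reference.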

MDA-MB-231 [16] = assay: Downregulation of MMP9 gene expression in human MDA-MB-231 cells at 50 uM incubated for 48 hrs by qRT-PCR analysis; format: functional, cell-based; summary of the method: as §3
MDA-MB-231 [17] = assay: Induction of cell death in human MDA-MB-231 cells incubated for 48 hrs under hypoxia condition by trypan blue exclusion assay; format: functional, cell-based; details: MDA-MB-231, 48 h
Summary of the method: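 MDA-MB-231 cells treated at 1–50 μM for 48 h under 200 μM CoCl2 hypoxia. Dead cells scored by trypan blue on a hemocytometer, EC50 derived. Three independent experiments.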

NAD-dependent protein deacylase sirtuin-5, mitochondrial (Homo sapiens), sequence (Q9NXA8 37-310 limits assumed): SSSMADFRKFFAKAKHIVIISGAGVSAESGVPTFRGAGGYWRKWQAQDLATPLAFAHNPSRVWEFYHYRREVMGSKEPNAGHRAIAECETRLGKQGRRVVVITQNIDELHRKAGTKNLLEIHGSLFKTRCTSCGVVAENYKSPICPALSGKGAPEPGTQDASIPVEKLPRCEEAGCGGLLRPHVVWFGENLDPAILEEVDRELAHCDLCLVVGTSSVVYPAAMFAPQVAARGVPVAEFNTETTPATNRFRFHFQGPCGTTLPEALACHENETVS

Compound	Activity [1] [%]	Activity [2]	IC50 (MDA-MB-231 [3]) [µM]	Activity (CAL-62 [4])	Activity (CAL-62 [5])	Activity (MDA-MB-231 [6])	Activity (MDA-MB-231 [7])	Activity (MDA-MB-231 [8])	Activity (MDA-MB-231 [9])	Activity (MDA-MB-231 [10])	inhibition at 50 µM (CAL-62 [11]) [%]	Activity (MDA-MB-231 [12])	Activity (MDA-MB-231 [13])	Activity [14]	Activity [15]	Activity (MDA-MB-231 [16])	EC50 (MDA-MB-231 [17]) [µM]
CCOC(=O)C1=CN(C(=O)c2cc(OC)cc(OC)c2)C=C(C(=O)OCC)C1c1ccccc1	178	inactive	3.19	Tde	Active	Active	Active	Active	Active	Active	68	inactive	Active	Active	Active	Active	10.7
CCOC(=O)C1=CN(C(=O)c2ccc(OC)c(OC)c2)C=C(C(=O)OCC)C1c1ccccc1	387	inactive		Tde		Active	Active	Active	Active	Active			Active		Active	Active	
